In the library only some 2.6% were active in any assay of this set; here they are far more common.
mABHD4 FP – inhibitors of mouse ABHD4. inhibition, % at 8.92 µM. 370,000 tested, 0.54% active. Q8VD66. purified mABHD4, FP-Rh probe fluorescence polarization;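 active means inhibition exceeding the mean over every tested compound plus 3 SD, cut at about 30% in these data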;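 further: 0% = plate median of compound wells and 100% = S159A mutant with DMSO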
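Test system: mABHD4 protein; Read-out basis: % inhibition; Incubation: 45 min + 60 min at 25 °C; Repeats: single replicate; Technique: fluorescence polarization with parallel and perpendicular emission, 525/598 nm; Compound: 8.92 µM, single dose; Benchmarks: full inhibition S159A mutant plus DMSO, zero as sample-well median.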
TCR-CD3 inh – human TCR-CD3 binding inhibition | TAMRA-labeled TCR probe fluorescence, biochemical | inhibition, % at 9.4 µM | AID 651800 | 360,000 tested, 0.37% active; in the data active means inhibition above about 19%;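 further: recombinant mutant TCR 2C K166C tagged with TAMRA read by polarization; 0% = receptor in buffer alone and 100% = receptor with positive control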
SIAE inh – inhibitors of human sialic acid acetylesterase SIAE; 370,000 tested, 0.69% active; SIAE FP-Rh probe binding, fluorescence polarization; inhibition, % at 9.66 µM;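 active means inhibition above a cutoff: mean of compounds within the control limits plus 3 SD of those, cut at about 17% in these data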;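 further: 0% = plate median of compound wells and 100% = probe without SIAE protein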
PRMT1 FP inh – inhibitors of human PRMT1. Q99873. recombinant PRMT1, activity-based probe fluorescence polarization. inhibition, % at 2.79 µM. 370,000 tested, 1.3% active;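 active means inhibition above about 21% made by adding two undisclosed values, limit read from the data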
HTRA1 inh – HTRA1 (human) protease inhibition. 340,000 tested, 0.5% active. recombinant HTRA1, FP-rhodamine activity-based probe, fluorescence polarization. Q92743. inhibition, % at 5.96 µM; in the data active means inhibition above about 36%;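 further: 0% = enzyme with DMSO and 100% = wells lacking enzyme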
Target sequence (Q92743 whole entry, looked up): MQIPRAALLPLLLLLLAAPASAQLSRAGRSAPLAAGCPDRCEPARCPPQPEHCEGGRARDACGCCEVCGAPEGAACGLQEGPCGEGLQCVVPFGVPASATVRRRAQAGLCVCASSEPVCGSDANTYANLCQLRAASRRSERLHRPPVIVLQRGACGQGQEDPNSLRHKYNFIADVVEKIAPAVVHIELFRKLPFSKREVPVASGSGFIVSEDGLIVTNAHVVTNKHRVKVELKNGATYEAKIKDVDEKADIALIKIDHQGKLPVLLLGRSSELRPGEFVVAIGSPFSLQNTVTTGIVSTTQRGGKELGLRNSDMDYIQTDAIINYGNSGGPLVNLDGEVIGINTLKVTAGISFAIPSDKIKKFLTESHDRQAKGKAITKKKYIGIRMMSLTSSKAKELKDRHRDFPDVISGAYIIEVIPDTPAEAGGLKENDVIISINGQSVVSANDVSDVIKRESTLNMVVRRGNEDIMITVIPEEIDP
SIAE confirm – confirmation of human SIAE inhibitors; shares compounds with SIAE inh; SIAE FP-Rh activity-based probe, fluorescence polarization; inhibition, % at 9.66 µM; 2,300 tested, 13% active; AID 1117263;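 active means mean inhibition of the replicates above the hit cutoff set in the primary screen, cut at about 17% in these data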;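 further: 0% = SIAE with DMSO and probe and 100% = probe without SIAE; inhibitors lower polarization as more probe stays unbound to SIAE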
* marks the source's active call; other numbers are inactive results; . = no result given.

SMILES	mABHD4 FP	TCR-CD3 inh	SIAE inh	PRMT1 FP inh	HTRA1 inh	SIAE confirm
CCOC(=O)c1c(NC(=O)CSc2nnnn2-c2ccccc2)sc2c1CCC(C)C2 (stereo not given)	8	-2	2	1	-4	.
CC1=NN(c2ccc(C(=O)O)c(N)c2)C(=O)C1	18	0	18*	10	4	3
CC(=O)c1cc(-c2cnn(Cc3ccccc3)c2)c(=O)n2c1CCC2	-2	.	-5	-6	.	.
O=C(CSC1=NCCS1)Nc1cccc2ccccc12	-18	1	-6	21	-10	.
COc1ccc(OC)c(/C=C2\S/C(=N/NC(=O)c3ccc4ccccc4c3)NC2=O)c1	9	1	19*	-1	7	9
CCN(CC)c1ccc(/C=N/NC(=O)c2cccc(S(=O)(=O)Nc3ccccc3OC)c2)c(O)c1	23	15	35*	-2	36*	8
COc1ccc(CN(C)CC(=O)Nc2ccccc2C(F)(F)F)c(OC)c1	13	7	20*	1	-1	1
O=C(Nc1ccc(F)cc1)OCc1cn(Cc2cccc(F)c2F)nn1	-6	.	-4	-6	.	.
COC(=O)C1CCCCN1C(=O)c1ccc2oc(C(C)C)nc2c1 (stereo not given)	3	0	17*	1	1	6
CCNC(=S)NNC(=O)c1ccccc1Cl	7	7	2	-3	2	.
COc1ccc(-c2c(Cc3ccccc3)nc(NC(=O)c3ccccc3F)n2C)cc1	-13	.	41*	-3	.	3
Cc1cccc(C(=O)OCC(=O)NC2CCCCCCC2)c1	-10	-8	-10	-6	-10	.
CC(C)(C)c1ccc(C(=O)Nc2cccc(C(=O)N3CCOCC3)c2)cc1	-2	-2	-3	1	-2	.
CN(CCc1ccccn1)C(=O)c1cc2ccccn2n1	0	.	-3	0	.	.
CCOC(=O)c1csc(NC(=O)C2CCCN(S(=O)(=O)c3ccc([N+](=O)[O-])cc3)C2)n1 (stereo not given)	-2	.	1	-2	.	.
COc1ccc2cc(C(=O)N/N=C/c3cc(OC)c(OC)c(OC)c3)[nH]c2c1	9	3	28*	0	0	-9
Cc1ccnc(SCc2cc(=O)c(OC(=O)c3ccc(C#N)cc3)co2)n1	3	.	3	10	.	.
CCOc1ccc(NC(=O)CCC(=O)Nc2cc(OC)c(NC(=O)c3ccco3)cc2OC)cc1	3	4	19*	3	4	7
COc1ccc(/C=C/C(=O)c2ccc(OC)cc2OC)cc1	6	5	-2	0	-17	.
C/C(=N/NC(=O)c1cc2ccccc2cc1O)c1ccco1	25	3	23*	1	19	0
Cc1ccc(S(=O)(=O)N2CCOCC2)cc1NC(=O)c1cc(-c2ccccn2)nc2ccccc12	-11	-8	-8	-3	-10	.
Cc1c(C(=O)Nc2ccc3c(c2)CCC3)cccc1[N+](=O)[O-]	2	-3	18*	-3	-8	-2
CC(Sc1nc(N2CCCCC2)c2c(c1C#N)CCCC2)C(=O)O (stereo not given)	-4	0	22*	3	-7	-1
CN(Cc1cnn(-c2ccc(F)cc2)c1)C(=O)[C@H]1O[C@@H](n2cnc3c(N)ncnc32)[C@H](O)[C@@H]1O	-1	-2	41*	1	.	45*
Cc1ccc(C2Nc3ccc4ccccc4c3C3=C2C(=O)CC(C)(C)C3)o1 (stereo not given)	.	.	.	.	-9	.
SMILES	mABHD4 FP	TCR-CD3 inh	SIAE inh	PRMT1 FP inh	HTRA1 inh	SIAE confirm
O=[N+]([O-])c1ccc(Nc2ccccc2)c2nonc12	-6	-8	-4	1	4	.
COc1cc(NC(=O)CN2c3cccc4cccc(c34)S2(=O)=O)cc(OC)c1OC	10	5	29*	-4	-3	-5
O=C1CC[C@@H](O)CCN1CC[C@H](Sc1ccccc1)c1ccccc1	-2	1	-3	-1	-7	.
O=C1CCC[C@H]2Cc3nc4cccc(Cl)c4cc3C[C@]23CCCN13	3	.	-6	3	.	.
CC1(C(=O)Nc2ccccc2)CCN1C(=O)CCc1ccc(Cl)cc1Cl (stereo not given)	-3	-5	19*	-1	.	-1
Cc1ccc(Cl)cc1NC(=O)CN1C(=O)NC2(CCCCCC2)C1=O	8	19	45*	1	-7	2
COc1ccc(-c2[nH]c(-c3ccccc3)nc2SCC(=O)NC2CCCC2)cc1	10	4	5	-1	-7	.
CC(C)(C)N(NC(=O)Nc1ccc(Cl)cc1)C(=O)c1ccccc1	6	5	17*	0	-6	-7
CN(C)c1ccc(CNc2nc3cc(-c4ccc(F)cc4)sc3c(=O)n2C)cc1	-7	1	17*	-5	.	3
COc1ncccc1-c1cnc2cccnn12	4	-6	3	0	.	.
CC(C)(C)c1c(Cl)c(O)c(-c2ccccc2)c(=O)n1-c1ccccc1	-3	0	19*	10	.	0
COc1cc2ccccc2cc1C(=O)O	5	5	9	1	-2	.
Cc1c(Cl)cccc1NC(=O)CNC(=O)C1CC(=O)N(C2CCCC2)C1 (stereo not given)	-6	-4	21*	5	5	0
COc1ccc(C[N+]2=C(N)N[C@@]3(C=C(C)Cn4c(=O)n(-c5ccccc5)c(=O)n43)C2)c(OC)c1	7	.	11	-3	.	.
CC1(C)CC(=O)C2=C(C1)N1C(=C(C#N)C2c2ccc(Cl)cc2)N=C(N)c2ccccc21 (stereo not given)	23	-9	20*	11	-42	1
Oc1ccccc1-c1nc2c3ccccc3c3ccccc3c2[nH]1	-19	4	27*	-1	-21	-2
COc1cc(N=Nc2cccc(S(N)(=O)=O)c2)c2ccccc2c1N	-1	1	26*	-8	30	-2
Cc1occc1-c1nnc(SCC(=O)N2CCN(c3ncccn3)CC2)n1-c1ccccc1	1	.	-1	-1	.	.
O=C(CCC(=O)OCC(F)(F)C(F)F)Nc1ccc(Cl)cc1	-3	3	18*	-1	2	3
Nc1nc2c(ncn2[C@@H]2O[C@H](C(=O)NCCCc3ccccc3)[C@@H](O)[C@H]2O)c(=O)[nH]1	-3	2	3	3	.	.
